Results from ChEMBL document CHEMBL1765010, “Reversible competitive α-ketoheterocycle inhibitors of fatty acid amide hydrolase containing additional conformational constraints in the acyl side chain: orally active, long-acting analgesics” (J Med Chem, 2011).
Calls of active or inactive are those of the source.

Columns and labels:
Mus musculus [1] = experiment: Inhibition of FAAH in C57Bl/6J mouse brain assessed as increase of anandamide level at 30 mg/kg, ip after 1 hr relative to control; type: functional; conditions: route intraperitoneal
Procedure, shortened: (§1)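 Male C57Bl/6J mice (<6 months, 20–28 g) dosed i.p. at 30 mg/kg in 18:1:1 saline:ethanol:emulphor emulsion; brains taken 1 h later. One mouse in the initial screen, 3 per group in the follow-up. Brain homogenized in CHCl3:MeOH:Tris pH 8.0 with deuterated lipid standards; organic extract quantified by reverse-phase C18 LC-ESI-MS/MS against vehicle controls.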

Mus musculus [2] = experiment: Inhibition of FAAH in C57Bl/6J mouse brain assessed as increase of N-palmitoyl ethanolamine level at 30 mg/kg, ip after 1 hr relative to control; type: functional; conditions: route intraperitoneal; procedure, shortened: as §1
Mus musculus [3] = experiment: Inhibition of FAAH in C57Bl/6J mouse liver assessed as increase of anandamide level at 30 mg/kg, ip after 1 hr relative to control; type: functional; conditions: route intraperitoneal
Mus musculus [4] = experiment: Inhibition of FAAH in C57Bl/6J mouse liver assessed as increase of N-palmitoyl ethanolamine level at 30 mg/kg, ip after 1 hr relative to control; type: functional; conditions: route intraperitoneal
Mus musculus [5] = experiment: Inhibition of FAAH in C57Bl/6J mouse liver assessed as increase of 2-arachidonoylglycerol level at 30 mg/kg, ip after 1 hr relative to control; type: functional; conditions: route intraperitoneal
Mus musculus [6] = experiment: Inhibition of FAAH in C57Bl/6J mouse brain assessed as increase of anandamide level at 50 mg/kg, po after 1 hr relative to control; type: functional
Procedure, shortened: (§2)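 Male C57Bl/6J mice (<6 months, 20–28 g) given compound orally as a PEG300 solution at 10, 25 or 50 mg/kg, with 3 mice per group in the 50 mg/kg p.o. comparison; brains collected 1 h post-dose. Lipids extracted in CHCl3:MeOH:Tris pH 8.0 with deuterated internal standards, then measured by C18 LC-ESI-MS/MS relative to vehicle-treated mice.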

[7] = Half life in rat liver microsomes; type: ADME, Microsome
[8] = biological target: T1, Fatty-acid amide hydrolase 1 (Homo sapiens) (UniProt O00519); experiment: Competitive inhibition of full-length human FAAH expressed in COS-7 cells by Lineweaver-Burk analysis; type: cell-based
T1 sequence (whole entry): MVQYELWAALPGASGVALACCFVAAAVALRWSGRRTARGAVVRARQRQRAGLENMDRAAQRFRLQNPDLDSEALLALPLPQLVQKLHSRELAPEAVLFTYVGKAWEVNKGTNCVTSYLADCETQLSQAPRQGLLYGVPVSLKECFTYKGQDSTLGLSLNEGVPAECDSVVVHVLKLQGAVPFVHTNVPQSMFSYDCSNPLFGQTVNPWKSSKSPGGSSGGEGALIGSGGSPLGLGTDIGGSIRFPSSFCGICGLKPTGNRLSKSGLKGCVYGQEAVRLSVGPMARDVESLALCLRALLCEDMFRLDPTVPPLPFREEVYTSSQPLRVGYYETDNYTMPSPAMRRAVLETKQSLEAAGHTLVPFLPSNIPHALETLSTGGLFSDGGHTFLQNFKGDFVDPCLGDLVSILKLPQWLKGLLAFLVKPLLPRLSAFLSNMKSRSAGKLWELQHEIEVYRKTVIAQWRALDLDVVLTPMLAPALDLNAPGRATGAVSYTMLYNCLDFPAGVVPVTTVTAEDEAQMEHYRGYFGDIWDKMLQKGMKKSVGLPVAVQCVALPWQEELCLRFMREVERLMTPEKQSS
Procedure, shortened: (§3)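 Solubilized membrane lysate of COS-7 cells transiently transfected with full-length human FAAH cDNA. Aliquots quenched in 0.1 N HCl at three times; oleamide/oleic acid extracted into EtOAc and separated by TLC. Initial rates (≤10–20% conversion) analysed by Lineweaver–Burk plot.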

[9] = biological target: T1, Fatty-acid amide hydrolase 1 (Homo sapiens); experiment: Reversible inhibition of full-length human FAAH expressed in COS-7 cells by Lineweaver-Burk analysis; type: cell-based; procedure, shortened: as §3
[10] = biological target: T2, Fatty-acid amide hydrolase 1 (Rattus norvegicus, UniProt P97612); experiment: Inhibition of rat recombinant FAAH expressed in Escherichia coli assessed as [14C]-labeled oleamide to oleic acid conversion
T2 sequence (P97612 whole entry): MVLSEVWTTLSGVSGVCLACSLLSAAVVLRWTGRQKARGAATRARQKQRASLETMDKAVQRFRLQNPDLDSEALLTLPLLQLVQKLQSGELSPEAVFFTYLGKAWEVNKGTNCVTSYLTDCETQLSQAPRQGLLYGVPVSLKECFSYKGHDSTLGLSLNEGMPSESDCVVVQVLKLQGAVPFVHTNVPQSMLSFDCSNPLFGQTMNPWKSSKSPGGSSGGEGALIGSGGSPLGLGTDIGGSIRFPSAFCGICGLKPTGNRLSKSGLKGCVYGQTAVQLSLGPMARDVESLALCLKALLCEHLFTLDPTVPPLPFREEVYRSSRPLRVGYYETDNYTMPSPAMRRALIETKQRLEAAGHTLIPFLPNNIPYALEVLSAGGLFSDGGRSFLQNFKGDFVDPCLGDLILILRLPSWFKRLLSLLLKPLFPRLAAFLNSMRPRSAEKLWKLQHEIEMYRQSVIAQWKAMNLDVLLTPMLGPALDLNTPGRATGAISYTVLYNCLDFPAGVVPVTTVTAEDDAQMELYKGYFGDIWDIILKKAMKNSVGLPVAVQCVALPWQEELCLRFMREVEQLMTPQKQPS

Mus musculus [11] = experiment: Inhibition of FAAH in C57Bl/6J mouse brain assessed as increase of 2-arachidonoylglycerol level at 30 mg/kg, ip after 1 hr relative to control; type: functional; conditions: route intraperitoneal; procedure, shortened: as §1
Mus musculus [12] = experiment: Inhibition of FAAH in C57Bl/6J mouse brain assessed as increase of arachidonic acid level at 30 mg/kg, ip after 1 hr relative to control; type: functional; conditions: route intraperitoneal; procedure, shortened: as §1
Mus musculus [13] = experiment: Inhibition of FAAH in C57Bl/6J mouse brain assessed as increase of N-palmitoyl ethanolamine level at 50 mg/kg, po after 1 hr relative to control; type: functional; procedure, shortened: as §2
Mus musculus [14] = experiment: Inhibition of FAAH in C57Bl/6J mouse brain assessed as increase of 2-arachidonoylglycerol level at 50 mg/kg, po after 1 hr relative to control; type: functional; procedure, shortened: as §2
Mus musculus [15] = experiment: Antinociceptive activity in CD1 mouse assessed as thermal-stimulus induced tail flick latency at 1.8 to 5.6 mg/kg, iv after 30 to 60 mins; type: functional, organism-based
Procedure, shortened: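 Tail flick at 52 °C in mice, dosed i.v. Baseline responders within 5 s were kept and retested at several times after dosing. Cut-off 10 s, scored 100%. % antinociception = 100 × (test latency − control latency)/(10 − control latency).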

[16] = Half life in human liver microsomes; type: ADME, Microsome

| SMILES | fold change (FC) (Mus musculus [1]) | fold change (FC) (Mus musculus [2]) | fold change (FC) (Mus musculus [3]) | fold change (FC) (Mus musculus [4]) | fold change (FC) (Mus musculus [5]) | fold change (FC) (Mus musculus [6]) | half-life [7] [min] | inhibition [8] | inhibition [9] | Ki [10] [nM] | fold change (FC) (Mus musculus [11]) | fold change (FC) (Mus musculus [12]) | fold change (FC) (Mus musculus [13]) | fold change (FC) (Mus musculus [14]) | Activity (Mus musculus [15]) | half-life [16] [min] |
| --- | --- | --- | --- | --- | --- | --- | --- | --- | --- | --- | --- | --- | --- | --- | --- | --- |
| O=C(CCCCCCc1ccccc1)c1ncc(-c2ccccn2)o1 | 3.3 | 4.6 | 7 | 1.6 | 0.9 | 11 | 2 |  |  |  |  |  |  |  |  |  |
| O=C(O)c1cccc(-c2cnc(C(=O)[C@H]3CCc4cc(Oc5ccccc5)ccc4C3)o2)n1 | 1.5 | 2 | 5 | 2.1 | 1.1 | 3.5 |  | Active | Active | 25 | 1 | 0.7 | 3.7 | 1.4 | Active |  |
| O=C(c1ncc(-c2ccccn2)o1)C1CCc2cc(OCc3ccccc3)ccc2C1 (configuration not stated) |  |  |  |  |  |  |  |  |  |  |  |  |  |  |  | 12 |
